Source: PubChem BioAssay
An excerpt weighted towards active compounds, which were near 2.9% of everything screened.
DENV2 CPE – DENV2-induced cell death inhibition; AID 651640; CPE inhibition, % at 9.99 µM; DENV2-infected cells, cytopathic effect rescue, plate reader; 1.7% of 350,000 active; in the data active = CPE inhibition above about 20%, passing the limit was not always enough; inconclusive = no clear call, values can overlap the other calls; tested in BHK-21 cells
E-sel inducer – induces E-selectin expression in human endothelial cells. HUVEC E-selectin immunofluorescence imaging; normalized: neutral wells 0, TNF-alpha wells 100. 0.37% of 260,000 active. activation, % at 7.58 µM. AID 686992. P16581;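 active = mean E-selectin-positive cell signal at least 10% of the positive control, reached in at least 60% of replicates, without over 20% cell loss; inconclusive = no rule given, readout overlaps actives, possibly toxicity-flagged; inactive = the rest, including those meeting only one limit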
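System: HUVEC, human umbilical vein endothelial cells; quantity: 3,000 cells/well; buffer or medium: EGM-2 medium, gelatin-coated wells; dosing: single-point compound dose; detection: immunofluorescence imaging; evaluation: % PE-positive cells; benchmarks: TNF-alpha, DMSO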
SIRT5 block – blocks human SIRT5 desuccinylation of peptide | Purified SirT5, succinyl-peptide AMC, trypsin-coupled fluorescence | 1.1% of 330,000 active | inhibition, % at 15 µM | Q9NXA8; in the data active = inhibition above about 15%; inconclusive = no clear call, values can overlap the other calls
Target sequence (Q9NXA8 whole entry, looked up): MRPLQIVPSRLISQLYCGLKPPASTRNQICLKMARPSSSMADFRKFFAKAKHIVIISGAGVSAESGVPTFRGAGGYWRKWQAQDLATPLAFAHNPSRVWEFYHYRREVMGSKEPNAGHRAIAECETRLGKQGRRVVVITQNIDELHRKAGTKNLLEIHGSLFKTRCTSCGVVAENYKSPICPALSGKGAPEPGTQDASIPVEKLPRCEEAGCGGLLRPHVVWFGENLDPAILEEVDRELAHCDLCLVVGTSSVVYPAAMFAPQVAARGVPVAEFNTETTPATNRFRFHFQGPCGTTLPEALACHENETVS
Of the large screens only hits and unclear results are named; the others gave an inactive call; ! = not active in a repeat.

CC(=O)N1CC23C=CC(CC2CC12CCCCCC2)O3 (configuration not stated)	E-sel inducer 35
Cc1cccc(NC(=O)CN2CCN(C(=O)CNC(=O)c3ccc(-c4ccccc4)cc3)CC2)c1C	none (no result: E-sel inducer, SIRT5 block)
Cc1noc(C)c1NC(=O)N(C)C[C@@H]1OCCCC[C@H](C)Oc2ccc(NC(=O)NC3CCCCC3)cc2C(=O)N([C@@H](C)CO)C[C@H]1C	DENV2 CPE 43.9 (no result: E-sel inducer)
Cc1ccc(-c2nn(-c3ccccn3)c(=O)c3ccccc23)cc1	none
O=C(/C=C/c1ccco1)Nc1cccc(NC(=O)/C=C/c2ccco2)n1	none
C[C@H](CO)N1C[C@H](C)[C@@H](CN(C)C(=O)Nc2ccc(C(F)(F)F)cc2)Oc2c(NC(=O)C3CC3)cccc2C1=O	none
CCC(CC)C(=O)N(C)c1c(C)nc2c(OCC=C(C)C)cccn12	none (no result: SIRT5 block)
C[C@H](CO)N1C[C@H](C)[C@@H](CN(C)Cc2ccncc2)Oc2ccc(N(C)C)cc2C1=O	DENV2 CPE 47.3 (no result: E-sel inducer)
CC(C)C#Cc1ccc2c(c1)O[C@H](CN(C)Cc1ccccc1)[C@@H](C)CN([C@H](C)CO)S2(=O)=O	DENV2 CPE inconclusive
O=C(C1CCCCC1)N1CC2(C1)[C@@H](c1ccccc1)[C@@H](CO)N2Cc1nccs1	DENV2 CPE 28
Nc1cc2c(cc1Br)-c1c(C(=O)O)cccc1C2O (configuration not stated)	none
C[C@H](CO)N1C[C@H](C)[C@@H](CN(C)C(=O)Nc2ccc(C(F)(F)F)cc2)Oc2c(NC(=O)C3CCCCC3)cccc2C1=O	DENV2 CPE 22!
O=C(Nc1nccs1)c1ccc(Cl)cc1[N+](=O)[O-]	none (no result: E-sel inducer)
CCCNC(=O)N1CC2(C1)[C@H](c1ccccc1)[C@@H](CO)N2CC1CCOCC1	DENV2 CPE 24
COc1ccc(/C=C2\SC(=S)N(C(C(=O)O)c3ccccc3)C2=O)c(OC)c1 (configuration not stated)	none (no result: E-sel inducer)
CCCN(C[C@H]1[C@H](c2ccccc2)[C@@H](CO)N1C(C)=O)C(=O)NC(C)C	SIRT5 block 33.4!
CN1c2ccc(C3=CCCCC3)cc2[C@@H]2[C@@H](CCN2C(=O)C2CC2)[C@@H]1CO	none
Fc1cccc(Cc2c(-c3cccc(Br)c3)nc3c(Cl)cc(C(F)(F)F)cn23)c1	none
COc1ccc(S(=O)(=O)N2CCCCN3[C@H](CO)[C@@H](c4ccc(C5=CCCC5)cc4)[C@@H]3C2)cc1	none
C[C@H]1CN([C@@H](C)CO)C(=O)c2cc(NS(=O)(=O)c3ccc(Cl)cc3)ccc2O[C@H]1CN(C)C(=O)Nc1ccc(F)cc1	none
O=C(C1=C[C@@H](c2ccc(C(F)(F)F)cc2)C[C@@H](OCc2ccc(CO)cc2)O1)N1CCOCC1	DENV2 CPE 25.0!
Cc1ccc(S(=O)(=O)N2CCCCC2)cc1NC(=O)C1=NN(c2ccccc2)C(=O)CC1	none
Cc1ccc(S(=O)(=O)N2C[C@H]3C(=O)C[C@@H](c4cccc(Cl)c4)N(S(=O)(=O)c4ccc(C)cc4)[C@H]3C[C@H]2c2cccc(Cl)c2)cc1	none
O=C(CCCN1C(=O)/C(=C/c2cccs2)SC1=S)NNC(=O)c1cccnc1	none (no result: E-sel inducer)
O=C(O)c1ccnc(SCC(=O)c2ccccc2)c1	none
CO[C@H]1CN(C)C(=O)c2ccc(NS(C)(=O)=O)cc2OC[C@H](C)N(Cc2nccs2)C[C@@H]1C	none
Cc1ccc(-c2ccc3c(c2)O[C@@H](CN(C)CC2CC2)[C@@H](C)CN([C@H](C)CO)S3(=O)=O)cc1	none
COc1ccc(NC(=O)N(C)C[C@H]2OCCCC[C@H](C)Oc3ccc(NS(C)(=O)=O)cc3C(=O)N([C@@H](C)CO)C[C@H]2C)cc1	none
CCOC(=O)CC1=NN(c2ccccc2)C(=O)/C1=C\c1ccc(N(C)C)cc1	SIRT5 block 113
CC(C)C1C(=O)N(Cc2cn(Cc3ccco3)nn2)CCS(=O)(=O)N1Cc1ccc(-c2cccc(N(C)C)c2)cc1 (configuration not stated)	none (no result: SIRT5 block)
Cc1ccc(S(=O)(=O)N(C)C[C@@H]2OCCCC[C@@H](C)Oc3ccc(NC(=O)NC4CCCCC4)cc3C(=O)N([C@@H](C)CO)C[C@@H]2C)cc1	SIRT5 block 15
COc1ccccc1CCC(=O)OCC(=O)Nc1ccc(C)c(S(=O)(=O)N2CCCCC2)c1	none
O[C@H]1CN(Cc2cccs2)[C@@H](c2ccccc2)C[C@@H]1n1cc(-c2ccc(F)cc2)nn1	none
C/C=C/c1ccccc1[C@H]1[C@H](C#N)N(C(=O)CN2CCOCC2)[C@H]1CO	none
O=C(CN(C(=O)c1csnn1)c1ccc2c(c1)OCCO2)NCc1ccc(F)cc1	DENV2 CPE inconclusive, E-sel inducer 39.0
CN(C)C(=O)[C@H]1[C@H](CO)[C@H]2Cn3c(ccc(-c4ccccc4)c3=O)[C@@H]1N2CC1CCCC1	none
CN(C)S(=O)(=O)c1cccc(C(=O)N=C2N=C3C=CC(Cl)=CN3Cc3ccccc32)c1	none
